Experimental data of several laboratories.
Target: RAF proto-oncogene serine/threonine-protein kinase (RAF1, Homo sapiens, UniProt P04049)

Cc1cnn2ncc(-c3ccnc(N(C)C)n3)c2c1 — remaining binding (binding; 1 µM): 100%
Cn1nc(C(=O)NCc2ccc(C(=O)O)cc2)cc1-c1ccc2[nH]ccc2c1 — remaining binding (cell-free assay; competition with immobilised ligand; 0.1 µM): 70%
F[C@@H]1CCN(c2nccc(-c3cnn4ncccc34)n2)C1 — remaining binding (binding; 1 µM): 100%
CC(C)(O)c1cncc(-c2nc3ccc(F)cc3n2C2CC2)c1 — remaining binding (cell-free assay; competition with immobilised ligand; 1 µM): 83%
FC(F)(F)Oc1cccc(-c2cnc3ccc(-c4ccncc4)nn23)c1 — remaining binding (cell-free assay; competition with immobilised ligand; 5 µM): 71%
Cc1cnc(Nc2ccc(C(=O)N3CCC(N4CCCC4)CC3)cc2)nc1-c1cc2ccccc2s1 — remaining binding (binding; competition with immobilised ligand; 1 µM): 60%
COc1cnc(Nc2cccc(S(N)(=O)=O)c2)nc1N1CCN(c2ccccc2)C(=O)C1 — remaining binding (binding; competition with immobilised ligand; 1 µM): 98%
O=C(NCC1CCOCC1)c1n[nH]cc1NC(=O)c1c(F)cccc1F — remaining binding (binding; competition with immobilised ligand; 1 µM): 58%
CCC(=O)N[C@@H]1CC[C@H](C(=O)N(C)c2ccc(-c3nc4ccccc4o3)cc2)C1 — remaining binding (cell-free assay; competition with immobilised ligand; 1 µM): 94%
O=C(NCCCN1CCOCC1)c1ccc(Nc2nccc(-c3cc4ccccc4s3)n2)cc1 — remaining binding (binding; competition with immobilised ligand; 1 µM): 65%
Nc1ncc2c(n1)-c1c([nH]c3ccc(C#CC4CC4)cc13)CCCC2 — remaining binding (binding; competition with immobilised ligand; 1 µM): 79%
O=C(N1CCS(=O)(=O)CC1)N1C[C@H](c2ccc(OC(F)(F)F)cc2)C[C@H](c2nc(C3CC3)no2)C1 — remaining binding (cell-free assay; competition with immobilised ligand; 1 µM): 100%
COc1ccnn2ncc(-c3ccnc(N(C)C)n3)c12 — remaining binding (binding; 1 µM): 100%
CCN1CCN(Cc2ccc(C(=O)Nc3ccc(C)c(Oc4ccc5c(c4)CC(=O)N5)c3)cc2C(F)(F)F)CC1 — remaining binding (binding; competition with immobilised ligand; 1 µM): 95%
C[C@H]1CCN(c2nccc(-c3cnn4ncccc34)n2)C1 — remaining binding (binding; 1 µM): 90%
COc1cc(-c2cn(C3CCc4c(F)cccc4N(CC(F)(F)F)C3=O)nn2)ccc1-n1cnc(C)c1 (stereo not drawn) — remaining binding (cell-free assay; competition with immobilised ligand; 1 µM): 100%
O=C(c1ccc(Nc2ncc(Cl)c(-c3ccc(Cl)s3)n2)cc1)N1CCC(N2CCCC2)CC1 — remaining binding (binding; competition with immobilised ligand; 1 µM): 45%
Cn1cc(Cl)c2c(Oc3c(F)cc(Nc4cc(Cl)nc(N)n4)cc3F)ccnc21 — remaining binding (cell-free assay; competition with immobilised ligand; 0.1 µM): 91%
CN(C)c1nccc(-c2cnc3ncccn23)n1 — remaining binding (binding; 1 µM): 67%
CC(=O)C1=C(C)N(c2cccc(C(F)(F)F)c2)C(=O)N[C@@H]1c1ccc(C#N)nc1 — remaining binding (cell-free assay; competition with immobilised ligand; 1 µM): 100%
COc1ncc2cc3ccccc3nc2c1C#N — remaining binding (cell-free assay; competition with immobilised ligand; 5 µM): 93%
N[C@H]1CCN(c2nccc(-c3cnn4ncccc34)n2)C1 — remaining binding (binding; 1 µM): 100%
C[C@@H](c1ccc(-n2cnc3c(N)ncnc32)cc1)N1CCc2nn(C)c(Cc3ccccc3)c2C1=O — remaining binding (binding; competition with immobilised ligand; 0.1 µM): 93%
C[C@@H]1CN(c2ccc3ncc(-c4ccc5[nH]nc(C6CC6)c5c4)n3n2)C[C@H](C)O1 — remaining binding (binding; competition with immobilised ligand; 50 nM): 100%
